# Measured values reported in ChEMBL document CHEMBL1136747, “Influence of the 5-HT6 receptor on acetylcholine release in the cortex: pharmacological characterization of 4-(2-bromo-6-pyrrolidin-1-ylpyridine-4-sulfonyl)phenylamine, a potent and selective 5-HT6 receptor antagonist” (J Med Chem, 2003).
# Experiments:
# [1] = biological target: T1, 5-hydroxytryptamine receptor 6 (Homo sapiens, UniProt P50406); assay: Binding constant towards serotonin receptor subtype 5-hydroxytryptamine 6 receptor expressed in HeLa cells using [3H]LSD as radioligand; format: cell-based
# T1 sequence (P50406 whole entry): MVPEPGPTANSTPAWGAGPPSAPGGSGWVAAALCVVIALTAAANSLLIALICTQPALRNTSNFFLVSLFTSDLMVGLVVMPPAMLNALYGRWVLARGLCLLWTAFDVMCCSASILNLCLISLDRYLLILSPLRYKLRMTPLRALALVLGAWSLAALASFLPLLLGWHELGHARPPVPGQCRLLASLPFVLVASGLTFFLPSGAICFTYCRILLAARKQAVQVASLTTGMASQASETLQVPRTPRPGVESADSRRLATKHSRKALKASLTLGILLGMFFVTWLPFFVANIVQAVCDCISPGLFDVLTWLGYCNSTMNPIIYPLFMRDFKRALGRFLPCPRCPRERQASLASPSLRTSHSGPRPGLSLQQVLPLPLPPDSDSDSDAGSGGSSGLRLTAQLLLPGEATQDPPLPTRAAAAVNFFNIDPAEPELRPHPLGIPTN
# Outline: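 Radioligand binding to human recombinant 5-HT6 receptor expressed in HeLa cells with [3H]-LSD. Values are the mean ± SEM of three independent determinations, each run in triplicate.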
# [2] = In vivo plasma clearance after intravenous administration in rat; format: ADME, organism-based; details: read-out: Clp
# Outline: (§1)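 Rats were dosed at 10 mg/kg in PEG/PG/WIP 40/40/20, either by oral gavage or intravenously with the same dose and formulation. Plasma concentrations were followed over 8 h. PK parameters were derived as plasma clearance, apparent terminal half-life, bioavailability and steady-state volume of distribution, reported as average ± SEM.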
# [3] = tested on: Rattus norvegicus; assay: Ratio of brain/plasma concentration after oral administration in rat expressed as percentage; format: ADME, organism-based
# Outline: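 Rats dosed at 10 mg/kg by oral gavage in PEG/PG/WIP 40/40/20. Brain and plasma concentrations were measured, and the brain/plasma ratio is given as a percentage (average ± SEM).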
# [4] = biological target: 5-hydroxytryptamine receptor 2A (Homo sapiens, UniProt P28223); assay: Binding constant towards serotonin receptor subtype 5-hydroxytryptamine 2A receptor expressed in 3T3 cells using [3H]-DOB as radioligand
# 5-hydroxytryptamine receptor 2A, sequence (P28223 whole entry): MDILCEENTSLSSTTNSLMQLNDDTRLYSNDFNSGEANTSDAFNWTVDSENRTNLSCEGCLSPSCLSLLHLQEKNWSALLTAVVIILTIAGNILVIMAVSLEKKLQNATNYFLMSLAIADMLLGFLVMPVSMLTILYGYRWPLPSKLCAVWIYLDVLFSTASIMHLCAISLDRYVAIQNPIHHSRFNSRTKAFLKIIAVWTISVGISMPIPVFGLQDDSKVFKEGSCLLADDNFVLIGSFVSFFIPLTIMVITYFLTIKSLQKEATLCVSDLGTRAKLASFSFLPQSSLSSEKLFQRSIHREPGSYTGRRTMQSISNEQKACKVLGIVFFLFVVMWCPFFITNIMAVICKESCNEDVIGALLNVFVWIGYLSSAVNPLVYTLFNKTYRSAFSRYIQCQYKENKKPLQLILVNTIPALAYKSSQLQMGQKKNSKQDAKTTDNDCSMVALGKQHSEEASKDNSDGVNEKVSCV
# [5] = Half-life period after oral administration in rat; format: ADME, organism-based; details: in vivo; outline: as §1
# [6] = biological target: T2, 5-hydroxytryptamine receptor 2C (Homo sapiens, UniProt P28335); assay: Binding constant towards serotonin receptor subtype 5-hydroxytryptamine 2C receptor expressed in 3T3 cells using [3H]5-HT as radioligand; format: cell-based, NIH3T3
# T2 sequence (P28335 whole entry): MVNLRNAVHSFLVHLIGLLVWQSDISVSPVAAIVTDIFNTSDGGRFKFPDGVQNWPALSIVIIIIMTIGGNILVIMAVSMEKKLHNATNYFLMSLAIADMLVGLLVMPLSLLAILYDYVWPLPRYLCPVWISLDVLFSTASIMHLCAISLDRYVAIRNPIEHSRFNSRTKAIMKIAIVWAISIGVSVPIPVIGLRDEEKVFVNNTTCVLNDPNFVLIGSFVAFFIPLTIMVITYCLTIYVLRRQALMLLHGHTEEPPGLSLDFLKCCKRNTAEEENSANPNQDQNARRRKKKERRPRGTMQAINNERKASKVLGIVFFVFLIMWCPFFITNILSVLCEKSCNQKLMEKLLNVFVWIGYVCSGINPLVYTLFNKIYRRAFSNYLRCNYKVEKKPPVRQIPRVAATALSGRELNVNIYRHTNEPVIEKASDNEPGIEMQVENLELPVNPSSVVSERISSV
# [7] = Partition coefficient (logD7.4); format: physicochemical; details: octanol/water, pH 7.4
# [8] = biological target: 5-hydroxytryptamine receptor 1D (Homo sapiens, UniProt P28221); assay: Binding constant towards serotonin receptor subtype 5-hydroxytryptamine 1D receptor expressed in HEK 293 cells using [3H]LSD as radioligand; format: cell-based, HEK293
# 5-hydroxytryptamine receptor 1D, sequence (P28221 whole entry): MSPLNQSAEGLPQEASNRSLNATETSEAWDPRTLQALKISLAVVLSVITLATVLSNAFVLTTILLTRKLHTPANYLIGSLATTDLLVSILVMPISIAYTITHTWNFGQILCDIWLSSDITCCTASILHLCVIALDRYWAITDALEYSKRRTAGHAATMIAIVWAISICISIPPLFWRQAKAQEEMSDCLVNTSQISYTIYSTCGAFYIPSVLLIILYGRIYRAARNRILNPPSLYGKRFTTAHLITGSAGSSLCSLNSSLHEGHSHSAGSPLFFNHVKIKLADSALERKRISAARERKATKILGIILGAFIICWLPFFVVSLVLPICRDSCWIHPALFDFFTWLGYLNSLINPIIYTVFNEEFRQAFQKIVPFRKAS
# [9] = biological target: T1, 5-hydroxytryptamine receptor 6; assay: Antagonism assessed in a functional cAMP binding assay using 5-CT to stimulate human 5-hydroxytryptamine 6 receptor expressed in HEK 293 cells; format: cell-based, HEK293; details: read-out: pA2 (converted)
# Outline: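 Human 5-HT6 receptor stably expressed in HEK-293 cells; adenylate cyclase (cAMP) activity stimulated with 5-CT. 5-CT concentration–response curves were run with increasing antagonist concentrations, and the shift was analysed by Schild analysis, n = 3.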
# [10] = Dissociation constant was determined
# [11] = Half-life period after intravenous administration in rat; format: ADME, organism-based; details: in vivo; outline: as §1
# [12] = Bioavailability after oral administration in rat expressed as percentage; format: ADME, organism-based; details: in vivo; outline: as §1
# [13] = biological target: 5-hydroxytryptamine receptor 7 (Homo sapiens, UniProt P34969); assay: Binding constant towards serotonin receptor subtype 5-hydroxytryptamine 7 receptor expressed in CHO cells using [3H]LSD as radioligand; format: cell-based
# 5-hydroxytryptamine receptor 7, sequence (P34969 whole entry): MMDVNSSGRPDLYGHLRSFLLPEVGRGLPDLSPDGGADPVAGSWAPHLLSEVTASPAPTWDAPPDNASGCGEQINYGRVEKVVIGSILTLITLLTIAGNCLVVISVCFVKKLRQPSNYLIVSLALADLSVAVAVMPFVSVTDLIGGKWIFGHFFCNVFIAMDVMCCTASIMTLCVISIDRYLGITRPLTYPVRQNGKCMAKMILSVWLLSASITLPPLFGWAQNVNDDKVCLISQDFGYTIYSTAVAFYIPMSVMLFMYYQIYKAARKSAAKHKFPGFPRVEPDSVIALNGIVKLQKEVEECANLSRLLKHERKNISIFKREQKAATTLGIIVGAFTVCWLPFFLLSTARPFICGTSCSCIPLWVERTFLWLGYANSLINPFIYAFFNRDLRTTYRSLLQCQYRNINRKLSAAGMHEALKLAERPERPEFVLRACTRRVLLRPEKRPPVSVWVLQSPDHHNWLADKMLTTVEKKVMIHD
# [14] = Volume of distribution at steady state after intravenous administration in rat; format: ADME, organism-based; details: in vivo, read-out: Vss; outline: as §1
SMILES,Ki [1] [nM],Ki [4] [nM],Ki [6] [µM],Ki [8] [µM],Ki [13] [µM],further results
Nc1ccc(S(=O)(=O)c2cc(Br)nc(N3CCCC3)c2)cc1,1,1450,> 10,> 100,> 100,clearance [2]: 20 mL/min/kg; Ratio [3]: 24%; half-life [5]: 180 min; logD [7]: 3.3; Kb [9]: 3.16 nM; pKa [10]: < 2; half-life [11]: 222 min; bioavailability [12]: 46%; Vd [14]: 1.4 L/kg
CNc1cc(S(=O)(=O)c2ccc(N)cc2)cc(Br)n1,2.29,,> 10,> 10,> 10,
Nc1ccc(S(=O)(=O)c2cc(Br)nc(N3CCNCC3)c2)cc1,0.115,,0.0204,1.12,> 10,
Nc1ccc(S(=O)(=O)c2cc(Br)nc(Br)c2)cc1,53.7,,,,,

# The next lines start with results.
Ki [1] [nM],Ki [4] [nM],Ki [6] [µM],Ki [8] [µM],Ki [13] [µM],SMILES,further results
42.7,,,,,CNc1cc(S(=O)(=O)Nc2ccc(N)cc2)cc(Br)n1,
55,> 10000,> 10,> 10,> 10,CNc1cc(NS(=O)(=O)c2ccc(N)cc2)nc(NC)n1,
